# Tests used:
# Rattus norvegicus [1] = organism: Rattus norvegicus; experiment: Intrinsic activity at rat MT2 receptor expressed in CHO-Galpha16 cells assessed as Ca2+ mobilization after 20 mins by FLIPR assay relative to agomelatine; format: cell-based
# How it was run: (§1)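 CHO-Galpha16 cells expressing rat MT1 or MT2, plated 24 h ahead, loaded with Fluo4-AM (1.5 final) plus pluronic acid in HBSS/20 mM HEPES/0.1% BSA pH 7.4 with 2.5 mM probenecid, 1 h at 37 °C, then washed. Ca2+ read by FLIPR. Agonist mode: 15 s baseline, compound added, 3 min read. Antagonist mode: compound preincubated 20 min at room temperature, then melatonin at EC80, 3 min read.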
# [2] = Binding affinity to rat MT1 receptor expressed in CHO-Galpha16 cells assessed as Ca2+ mobilization after 20 mins by FLIPR assay; format: cell-based; how it was run: as §1
# CHO-Galpha16 [3] = experiment: Intrinsic activity at rat MT1 receptor expressed in CHO-Galpha16 cells assessed as Ca2+ mobilization after 20 mins by FLIPR assay relative to ramelteon; format: cell-based; how it was run: as §1
# [4] = Binding affinity to rat MT2 receptor expressed in CHO-Galpha16 cells assessed as Ca2+ mobilization after 20 mins by FLIPR assay; format: cell-based; how it was run: as §1
# [5] = Displacement of [3H]melatonin from rat MT1 receptor expressed in CHO-Galpha16 cells; format: cell-based
# How it was run: (§2)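 Rat MT1 or MT2 membranes from CHO-Galpha16 cells incubated with [3H]-melatonin (0.5 nM final, 80 Ci/mmol) in 50 mM Tris/HCl pH 7.4, 5 mM MgCl2. Nonspecific binding defined with excess melatonin. Stopped by rapid GF/B filtration with five ice-cold washes. Ki from IC50 via Cheng–Prusoff.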
# [6] = Displacement of [3H]melatonin from rat MT2 receptor expressed in CHO-Galpha16 cells; format: cell-based; how it was run: as §2
# Liver microsomes [7] = experiment: Intrinsic clearance in rat liver microsome at 1 uM by LC/MS analysis; format: ADME
# How it was run: (§3)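 Compound at 1 µM incubated with liver microsomes (0.5 mg/mL protein) and an NADPH-regenerating system, sampled at 0, 5, 15, 30 and 60 min. Quenched, centrifuged supernatants analysed by LC/MS for remaining parent to estimate T1/2.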
# CHO-Galpha16 [8] = experiment: Inhibition of rat MT1 receptor expressed in CHO-Galpha16 cells relative to control; format: cell-based; set-up: concentration or dose not given beside the values; details: dose or concentration not given here; how it was run: as §1
# Liver microsomes [9] = experiment: Intrinsic clearance in human liver microsome at 1 uM by LC/MS analysis; format: ADME; how it was run: as §3
# [10] = (§4) Ratio of Ki for rat MT1 to Ki for rat MT2; how it was run: as §2
# [11] = Ratio of drug level in rat brain to plasma at 10 mg/kg, ip after 1 hr; format: ADME, organism-based; set-up: dose 10 mg/kg, route intraperitoneal
# How it was run: (§5)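 Rats dosed 10 mg/kg IP, with brain and plasma concentrations taken at 1 h. Vehicle varied: 20% HP-bCD, 15% Solutol, or 10% DMSO with 2.5% PEG400 in 15% Solutol. B/P is the brain-to-plasma concentration ratio.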
# Rattus norvegicus [12] = organism: Rattus norvegicus; experiment: as §4; how it was run: as §2
# [13] = Drug level in rat brain at 10 mg/kg, ip after 1 hr; format: ADME, organism-based; set-up: dose 10 mg/kg, route intraperitoneal; details: read-out: Drug uptake; how it was run: as §5
# [14] = Drug level in rat plasma at 10 mg/kg, ip after 1 hr; format: ADME, organism-based; set-up: dose 10 mg/kg, route intraperitoneal; details: read-out: Drug uptake; how it was run: as §5
# CHO-Galpha16 [15] = experiment: Inhibition of rat MT2 receptor expressed in CHO-Galpha16 cells relative to control; format: cell-based; details: dose or concentration not given here; how it was run: as §1
# [16] = Agonist activity at human MT2 receptor; format: functional
# [17] = Agonist activity at human MT1 receptor; format: functional
SMILES,Intrinsic activity (Rattus norvegicus [1]) [%],EC50 [2] [nM],Intrinsic activity (CHO-Galpha16 [3]) [%],EC50 [4] [nM],Ki [5] [nM],Ki [6] [nM],also measured
COc1ccccc1C1CCN(C(=O)C2CC2)CC1,3,> 10000,2,> 10000,,,
COc1cccc(C2CCN(C(=O)[C@H]3C[C@@H]3C)CC2)c1,65,610,19,140,150,35,
O=C(N[C@H]1CCCN(c2cccc(OC(F)F)c2)C1)C1CC1,57,390,21,4.2,410,44,IC50 [5]: 870 nM; clearance (Liver microsomes [7]): 485 µL/min/mg; inhibition (CHO-Galpha16 [8]): 96%; clearance (Liver microsomes [9]): 48 µL/min/mg
COc1cccc(N2CCCC2CNC(=O)C2CC2)c1 (racemic),98,18,89,2.5,21,3.3,
CC(C)Oc1cccc(C2CCN(C(=O)C3CC3)CC2)c1,10,> 10000,9,> 10000,,,
O=C(N[C@H]1CCCN(c2cccc(OC(F)(F)F)c2)C1)C1CC1,53,> 10000,1,12,190,66,IC50 [5]: 2100 nM; inhibition (CHO-Galpha16 [8]): 95%
COc1cccc(-c2cccc(NC(=O)C3CC3)n2)c1,57,> 10000,15,1200,1500,83,IC50 [5]: 3800 nM; inhibition (CHO-Galpha16 [8]): 41%
COc1cccc(N2CCCC(NC(=O)C3CC3)C2)c1 (racemic),99,9.7,85,2.9,15,2.7,IC50 [5]: > 10000 nM; Ki ratio (MT1/MT2) [10]: 5.6; IC50 [6]: > 10000 nM
COc1cccc(C2CCN(C(=O)C3CCC3)CC2)c1,62,380,52,200,140,67,
COc1cccc(C2CCN(C(=O)CC(C)C)CC2)c1,35,1700,39,1800,,,
O=C(C1CC1)N1CCC(c2cccc(O)c2)CC1,23,> 10000,96,3600,,,
COc1cccc(C2CCN(C(=O)C(C)C)CC2)c1,76,98,87,19,160,31,
COc1cccc(C2CCN(C(=O)C3CC3)CC2)c1,74,65,41,9.5,40,10,clearance (Liver microsomes [7]): 91 µL/min/mg; Kp at 1 h [11]: 1.4; Ratio Ki (Rattus norvegicus [12]): 4; concentration at 1 h [13]: 540 nM; clearance (Liver microsomes [9]): 29 µL/min/mg; concentration at 1 h [14]: 390 nM
Cc1cccc(C2CCN(C(=O)C3CC3)CC2)c1,15,> 10000,0.4,> 10000,,,
COc1ccc(C2CCN(C(=O)C3CC3)CC2)cc1,94,> 10000,58,5000,1100,870,
COc1cccc(C2CCN(C(=O)C3CC3(C)C)CC2)c1 (stereo unspecified),30,640,33,147,,,
COc1cccc(C2CCN(C(C)=O)CC2)c1,19,> 10000,6,> 10000,,,

SMILES,Intrinsic activity (Rattus norvegicus [1]) [%],EC50 [2] [nM],Intrinsic activity (CHO-Galpha16 [3]) [%],EC50 [4] [nM],Ki [5] [nM],Ki [6] [nM],also measured
COc1cccc(C2CCN(C(=O)c3ccccc3)CC2)c1,60,> 10000,12,4400,650,110,
CCOc1cccc(C2CCN(C(=O)C3CC3)CC2)c1,,,,,5700,4100,
COc1cccc(C2CCN(C(=O)C3CCCCC3)CC2)c1,36,7500,42,2800,,,
COc1cc(N2CCC[C@@H](NC(=O)C3CC3)C2)ccc1Cl,23,> 10000,19,> 10000,130,31,IC50 [5]: 440 nM; Ratio Ki (Rattus norvegicus [12]): 4; inhibition (CHO-Galpha16 [8]): 94%; IC50 [6]: 24 nM; inhibition (CHO-Galpha16 [15]): 98%
COc1cccc(N2CCC[C@H](NC(=O)C3CC3)C2)c1,74,3.9,77,6.2,9.9,2.7,clearance (Liver microsomes [7]): 616 µL/min/mg; Kp at 1 h [11]: 0.2; concentration at 1 h [13]: 180 nM; clearance (Liver microsomes [9]): 28 µL/min/mg; concentration at 1 h [14]: 730 nM
COc1ccc2[nH]cc(CCNC(C)=O)c2c1 [MELATONIN],97,0.56,97,1.1,0.99,0.58,
O=C(N[C@H]1CCCN(c2cccc(OCCO)c2)C1)C1CC1,12,> 10000,3,> 10000,610,150,IC50 [5]: 930 nM; inhibition (CHO-Galpha16 [8]): 91%; IC50 [6]: 31 nM; inhibition (CHO-Galpha16 [15]): 94%
COc1cc(N2CCC[C@H](NC(=O)C3CC3)C2)ccc1Cl,65,0.74,73,2.3,1.2,2.1,clearance (Liver microsomes [7]): 199 µL/min/mg; clearance (Liver microsomes [9]): 45 µL/min/mg
COc1cccc(N2CCC[C@@H](NC(=O)C3CC3)C2)c1,23,3500,30,93,1000,95,IC50 [6]: 10 nM; inhibition (CHO-Galpha16 [15]): 97%
COc1ccc(C2CCN(C(C)=O)CC2)cc1,140,1700,34,3400,4700,360,
COc1ccc2cccc(CCNC(C)=O)c2c1 [AGOMELATINE],100,2.1,94,1.4,1.2,0.14,clearance (Liver microsomes [7]): 144 µL/min/mg; Kp at 1 h [11]: 1.5; concentration at 1 h [13]: 1030 nM; clearance (Liver microsomes [9]): 361 µL/min/mg; concentration at 1 h [14]: 700 nM
CCC(=O)N1CCC(c2cccc(OC)c2)CC1,66,1300,31,42,810,150,
COc1cccc(N2CC(NC(=O)C3CC3)Cc3ccccc32)c1 (racemic),35,170,84,50,75,6.7,
CCC(CC)C(=O)N1CCC(c2cccc(OC)c2)CC1,35,2300,32,790,,,
CCC(=O)NCC[C@@H]1CCc2ccc3c(c21)CCO3 [RAMELTEON],95,3.1,100,0.89,2,0.03,clearance (Liver microsomes [7]): 60 µL/min/mg; Kp at 1 h [11]: 0.7; concentration at 1 h [13]: 390 nM; clearance (Liver microsomes [9]): 47 µL/min/mg; concentration at 1 h [14]: 580 nM
CCCC(=O)N[C@H]1CCN(c2cccc(OC)c2)C1,,,,,,,Ki [16]: 2.6 nM; Ki [17]: 3.7 nM
COc1cccc(C2CCN(C(=O)C3CCCC3)CC2)c1,74,210,67,110,,,

# Source: ChEMBL document CHEMBL1667823, “Design and synthesis of 4-arylpiperidinyl amide and N-arylpiperdin-3-yl-cyclopropane carboxamide derivatives as novel melatonin receptor ligands” (Bioorg Med Chem Lett, 2011)
